In ChEMBL document CHEMBL2163220 (J Med Chem, 2012):
Calls of active or inactive are those of the source. No cut-off for these calls is given here.

Tests used:
[1] = target: T1, Androgen receptor (Homo sapiens) (UniProt P10275); experiment: Antagonist activity at androgen receptor in human LNCaP cells assessed as increase in Maspin protein expression at 1 to 5 uM incubated for 24 hrs by Western blotting
T1 sequence (whole entry): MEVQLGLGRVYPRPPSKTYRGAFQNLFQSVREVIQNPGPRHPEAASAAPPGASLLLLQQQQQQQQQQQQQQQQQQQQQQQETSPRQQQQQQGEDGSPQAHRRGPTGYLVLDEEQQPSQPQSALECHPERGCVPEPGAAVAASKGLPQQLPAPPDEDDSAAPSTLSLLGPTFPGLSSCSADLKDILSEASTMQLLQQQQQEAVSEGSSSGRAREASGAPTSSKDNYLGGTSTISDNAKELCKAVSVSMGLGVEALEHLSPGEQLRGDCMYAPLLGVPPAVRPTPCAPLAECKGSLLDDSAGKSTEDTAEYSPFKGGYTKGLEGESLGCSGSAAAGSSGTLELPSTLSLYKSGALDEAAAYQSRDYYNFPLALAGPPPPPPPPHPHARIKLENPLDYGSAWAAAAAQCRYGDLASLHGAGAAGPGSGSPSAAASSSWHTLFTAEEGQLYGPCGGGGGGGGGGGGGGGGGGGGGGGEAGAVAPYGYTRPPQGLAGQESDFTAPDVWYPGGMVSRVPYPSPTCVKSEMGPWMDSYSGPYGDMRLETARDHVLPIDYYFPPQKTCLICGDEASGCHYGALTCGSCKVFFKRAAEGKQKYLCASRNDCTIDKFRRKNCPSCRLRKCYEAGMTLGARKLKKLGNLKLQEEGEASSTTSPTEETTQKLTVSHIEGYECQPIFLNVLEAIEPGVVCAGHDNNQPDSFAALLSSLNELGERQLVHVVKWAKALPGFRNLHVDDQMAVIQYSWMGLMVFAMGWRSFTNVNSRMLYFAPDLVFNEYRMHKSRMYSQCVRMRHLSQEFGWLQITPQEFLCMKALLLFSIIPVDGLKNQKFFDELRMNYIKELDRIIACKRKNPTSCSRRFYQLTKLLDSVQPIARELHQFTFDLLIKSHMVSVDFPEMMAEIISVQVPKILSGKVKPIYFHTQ

[2] = system: PC-3; experiment: Effect on in Maspin expression in human PC3 cells deficient in wild type androgen receptor at 2.5 uM by luciferase reporter gene assay; assay type: functional, cell-based
In short: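 PC-3 cells were transfected with maspin-luc, with or without cotransfected AR. Cells were exposed to DMSO vehicle or compound at 2.5 and 5 μM. Luciferase activity was measured in triplicate.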

[3] = target: T1, Androgen receptor (Homo sapiens); experiment: Antagonist activity at androgen receptor in human LNCaP cells assessed as reduction in DHT-induced PSA expression by luciferase reporter gene assay; assay type: functional, cell-based
In short: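 LNCaP cells carrying a PSA-luc reporter were treated with compound at 1 and 2.5 μM in the presence of 1 nM DHT. Fold suppression was calculated relative to 1 nM DHT alone. Run in triplicate.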

[4] = target: T2, Glucocorticoid receptor (Homo sapiens) (UniProt P04150); experiment: Agonist activity at glucocorticoid receptor expressed in human PC3 cells assessed as stimulation of receptor transactivation at 1 uM by luciferase reporter gene assay; assay type: functional, cell-based; details: PC-3
T2 sequence (whole entry): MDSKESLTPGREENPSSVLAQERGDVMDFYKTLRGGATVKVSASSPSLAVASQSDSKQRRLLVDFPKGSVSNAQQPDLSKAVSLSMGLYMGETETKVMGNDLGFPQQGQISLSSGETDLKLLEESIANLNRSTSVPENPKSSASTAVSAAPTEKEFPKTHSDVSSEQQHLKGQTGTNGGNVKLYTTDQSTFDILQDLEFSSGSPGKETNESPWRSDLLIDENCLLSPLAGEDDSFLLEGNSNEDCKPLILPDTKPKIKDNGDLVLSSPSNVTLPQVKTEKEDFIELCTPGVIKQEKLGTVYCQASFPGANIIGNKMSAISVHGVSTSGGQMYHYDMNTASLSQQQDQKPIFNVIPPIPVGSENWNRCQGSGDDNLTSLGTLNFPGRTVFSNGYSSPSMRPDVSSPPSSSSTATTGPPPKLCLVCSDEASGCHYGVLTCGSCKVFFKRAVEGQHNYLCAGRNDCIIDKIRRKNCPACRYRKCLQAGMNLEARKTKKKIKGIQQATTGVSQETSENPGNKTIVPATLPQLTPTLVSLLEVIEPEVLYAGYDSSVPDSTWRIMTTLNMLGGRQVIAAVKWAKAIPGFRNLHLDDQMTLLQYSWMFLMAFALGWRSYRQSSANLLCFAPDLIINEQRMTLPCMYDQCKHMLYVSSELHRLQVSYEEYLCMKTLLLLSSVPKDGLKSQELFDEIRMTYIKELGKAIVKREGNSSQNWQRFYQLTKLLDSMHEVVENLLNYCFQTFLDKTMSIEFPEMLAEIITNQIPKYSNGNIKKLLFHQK
In short: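 PC-3 cells express GR endogenously and were transfected only with the MMTV-luc reporter. Compound tested at 1 μM, alone or against transactivation induced by 10 nM dexamethasone. Read-out was luciferase reporter activity.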

Activity [1]: Active
Activity [3]: Dose-dependent effect
Activity [4]: inactive
SMILES: Cc1coc2c1C(=O)C(=O)c1c-2ccc2c1CCCC2(C)C [TANSHINONE IIA]
Activity [2]: inactive
